ChEMBL document CHEMBL4350969, “Falcipain Inhibitors Based on the Natural Product Gallinamide A Are Potent in Vitro and in Vivo Antimalarials” (J Med Chem, 2019)
Active and inactive are the calls of the source. The rule behind the calls is not given here.

Tests used:
[1] = biological target: T1, Cysteine protease falcipain-3 (Plasmodium falciparum, UniProt Q9NAW4); assay: Inhibition of Plasmodium falciparum N-terminal His-tagged falcipain-3 (33 residues) expressed in Escherichia coli M15 pREP4 using Z-Leu-Arg-AMC as substrate measured after 30 mins by spectrofluorometric method
T1 sequence (Q9NAW4 whole entry): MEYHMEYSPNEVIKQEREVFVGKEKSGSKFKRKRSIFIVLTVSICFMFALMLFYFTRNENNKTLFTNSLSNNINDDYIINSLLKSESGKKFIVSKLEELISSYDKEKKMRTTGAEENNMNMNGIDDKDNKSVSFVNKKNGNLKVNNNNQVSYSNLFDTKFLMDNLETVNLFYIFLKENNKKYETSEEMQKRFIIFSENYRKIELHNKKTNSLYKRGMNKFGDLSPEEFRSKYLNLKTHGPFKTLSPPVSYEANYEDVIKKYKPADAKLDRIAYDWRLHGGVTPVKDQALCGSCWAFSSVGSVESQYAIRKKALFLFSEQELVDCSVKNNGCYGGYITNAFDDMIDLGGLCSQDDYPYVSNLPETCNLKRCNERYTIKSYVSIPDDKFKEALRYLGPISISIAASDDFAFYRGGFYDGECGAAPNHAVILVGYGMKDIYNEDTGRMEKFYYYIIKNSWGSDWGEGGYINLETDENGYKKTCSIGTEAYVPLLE
Summary of the method: (§1)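 Recombinant heterologously expressed FP2 or FP3; inhibition measured by continuous kinetic cleavage of fluorogenic substrate Z-Leu-Arg-AMC.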

[2] = Drug metabolism in human liver microsomes assessed as N-demethylation at 10 uM measured after 60 mins in presence of NADPH-generating system by UPLC-MS analysis; type: ADME, Microsome; details: 1 h
Plasmodium falciparum [3] = assay: Induction of morphological changes in synchronized ring stage Plasmodium falciparum W2 infected in human erythrocytes assessed as swollen food vacuoles with accumulated hemoglobin at 300 nM measured after 36 hrs by Giemsa staining-based photomicrographic method; type: functional, organism-based
Summary of the method: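 Synchronized W2 P. falciparum cultures exposed from ring stage for 36 h to compound (4.5–10,000 nM range), with E-64 and 0.1% DMSO controls; thin smears methanol-fixed, Giemsa-stained and photographed.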

[4] = Half life in Swiss mouse plasma at 1 ug/ml by UPLC-MS analysis; type: ADME, cell-free
Summary of the method: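 Fresh whole blood from non-fasted male Swiss outbred mice; plasma separated by centrifugation. Compound spiked to 1 μg/mL final (0.2% DMSO, 0.4% acetonitrile), kept at 37 °C; aliquots taken over 4 h (n=3 per time point), snap-frozen, protein precipitated with acetonitrile, UPLC-MS (ESI+) against matrix calibration standards. Exponential decay fit gives k; half-life = ln(2)/k.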

[5] = Drug metabolism in mouse liver microsomes assessed as N-demethylation at 10 uM measured after 60 mins in presence of NADPH-generating system by UPLC-MS analysis; type: ADME, Microsome; details: 1 h
Plasmodium berghei [6] = assay: Antimalarial activity against Plasmodium berghei ANKA infected in specific pathogen-free C57BL/6 mouse assessed as reduction in parasitemia at 25 to 50 mg/kg, ip administered at 72 hrs post-infection and measured daily up to 35 days post-infection by rapid staining-based microscopic analysis; type: functional, organism-based
Summary of the method: (§2)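 Peters 4-day suppressive test: female C57BL/6 mice, 8–9 weeks old, inoculated i.p. with 10^6 PbA-parasitized red cells in 200 µL Alsever's medium. Compound in DMSO diluted in saline (50, 25, 12.5, 6.25 mg/kg) or vehicle, 200 µL i.p. at 4, 24, 48 and 72 h. Daily tail-vein smears, Rapid Stain, % parasitemia by microscopy; cure = healthy, no parasitemia at day 35; 5 mice/group, mean ± SEM.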

Plasmodium falciparum [7] = assay: Antimalarial activity against synchronized ring stage CQ-sensitive Plasmodium falciparum 3D7 infected in human erythrocytes incubated for 24 hrs followed by compound washout and subsequent compound addition and measured after 48 hrs by YOYO-1 probe-based flow cytometry; type: functional, organism-based
Falcipain 2 = biological target: T2, Falcipain 2 (Plasmodium falciparum, UniProt Q9N6S8); assay: Inhibition of Plasmodium falciparum N-terminal His6-tagged falcipain-2 (35 residues) expressed in Escherichia coli M15 pREP4 using Z-Lue-Arg-AMC as substrate measured after 30 mins by spectrofluorometric method; summary of the method: as §1
T2 sequence (Q9N6S8 whole entry): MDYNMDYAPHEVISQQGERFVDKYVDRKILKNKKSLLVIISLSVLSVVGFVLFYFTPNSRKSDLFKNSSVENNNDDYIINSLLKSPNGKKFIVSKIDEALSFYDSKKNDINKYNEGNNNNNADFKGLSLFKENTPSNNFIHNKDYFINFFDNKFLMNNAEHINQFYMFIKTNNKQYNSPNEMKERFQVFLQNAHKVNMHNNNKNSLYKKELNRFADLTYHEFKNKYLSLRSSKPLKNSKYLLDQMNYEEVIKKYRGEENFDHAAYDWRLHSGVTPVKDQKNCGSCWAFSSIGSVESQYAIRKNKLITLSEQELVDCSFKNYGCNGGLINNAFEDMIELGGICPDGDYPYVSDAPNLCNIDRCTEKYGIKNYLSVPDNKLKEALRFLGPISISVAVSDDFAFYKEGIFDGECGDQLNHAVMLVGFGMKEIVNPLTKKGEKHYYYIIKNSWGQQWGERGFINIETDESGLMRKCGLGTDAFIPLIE

[8] = Half life in Swiss mouse blood at 1 ug/ml by UPLC-MS analysis; type: ADME, tissue-based; details: whole blood
HEK293 = assay: Cytotoxicity against HEK293 cells assessed as reduction in cell viability at 25 uM measured after 18 hrs by alamar blue assay; type: cell-based; details: human, hek293, 18 h
Plasmodium falciparum [9] = assay: Antimalarial activity against synchronized ring stage CQ-resistant Plasmodium falciparum W2 infected in human erythrocytes incubated for 24 hrs followed by compound washout and subsequent compound addition and measured after 48 hrs by YOYO-1 probe-based flow cytometry; type: functional, organism-based
Plasmodium berghei [10] = assay: Antimalarial activity against Plasmodium berghei ANKA infected in specific pathogen-free C57BL/6 mouse assessed as reduction in parasitemia at 12.5 to 50 mg/kg, ip administered at 72 hrs post-infection and measured daily up to 35 days post-infection by rapid staining-based microscopic analysis; type: functional, organism-based; summary of the method: as §2
Plasmodium berghei [11] = assay: Antimalarial activity against Plasmodium berghei ANKA infected in specific pathogen-free C57BL/6 mouse assessed as mouse survival at 25 to 50 mg/kg, ip administered at 72 hrs post-infection by rapid staining-based microscopic analysis
Plasmodium berghei [12] = assay: Antimalarial activity against Plasmodium berghei ANKA infected in specific pathogen-free C57BL/6 mouse assessed as reduction in parasitemia at 100 mg/kg, po administered once daily for 4 days measured up to 35 days post-infection by rapid staining-based microscopic analysis; type: functional, organism-based
Summary of the method: (§3)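 Female C57BL/6 mice, 8–9 weeks old, inoculated i.p. with 10^6 P. berghei ANKA-parasitized red cells. Compound dissolved in DMSO, diluted in 154 mM NaCl, given by oral gavage at 100 mg/kg on days 4, 5, 6 and 7 post-infection. Tail-vein thin smears stained with Rapid Stain, % parasitemia by microscopy; mice euthanized at signs of severe disease.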

Plasmodium berghei [13] = assay: Antimalarial activity against Plasmodium berghei ANKA infected in specific pathogen-free C57BL/6 mouse assessed as reduction in parasitemia at 50 mg/kg, ip administered once daily for 4 days measured up to 35 days post-infection by rapid staining-based microscopic analysis; type: functional, organism-based
Summary of the method: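 Established-infection model: female C57BL/6 mice inoculated i.p. with 10^6 PbA-parasitized red cells; compound in DMSO diluted in saline given i.p. at 50 mg/kg on days 4, 5, 6 and 7 post-infection, chloroquine 50 mg/kg as comparator, vehicle controls; 7 mice per group. Tail-vein smears, % parasitemia by microscopy, mean ± SEM; survival recorded.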

[14] = Drug metabolism in human liver microsomes assessed as N,N-bis-demethylation at 10 uM measured after 60 mins in presence of NADPH-generating system by UPLC-MS analysis; type: ADME, Microsome; details: 1 h
Plasmodium berghei [15] = assay: Antimalarial activity against Plasmodium berghei ANKA infected in specific pathogen-free C57BL/6 mouse assessed as reduction in parasitemia at […] to 12.5 mg/kg, ip administered at 72 hrs post-infection and measured daily up to 35 days post-infection by rapid staining-based microscopic analysis; type: functional, organism-based; summary of the method: as §2
[16] = Drug metabolism in mouse liver microsomes assessed as N,N-bis-demethylation at 10 uM measured after 60 mins in presence of NADPH-generating system by UPLC-MS analysis; type: ADME, Microsome; details: 1 h
[17] = Intrinsic clearance in mouse liver microsomes assessed per mg protein at 1 uM measured after 60 mins in presence of NADPH-generating system by UPLC-MS analysis; type: ADME, Microsome; details: read-out: CLH
Plasmodium berghei [18] = assay: Antimalarial activity against Plasmodium berghei ANKA infected in specific pathogen-free C57BL/6 mouse assessed as reduction in disease severity at 100 mg/kg, po administered once daily for 4 days measured up to 35 days post-infection by rapid staining-based microscopic analysis; type: functional, organism-based; summary of the method: as §3

COC1=CC(=O)N(C(=O)/C=C/[C@H](C)NC(=O)[C@H](CC(C)C)NC(=O)[C@H](CC(C)C)NC(=O)C2CCN(C)CC2)[C@H]1Cc1c[nH]c2ccccc12.O=C(O)C(F)(F)F
IC50 [1]: 79 nM | Drug metabolism [2]: Metabolite_Detected | Activity (Plasmodium falciparum [3]): Active | half-life at 1 ug/ml [4]: 1.37 h | Drug metabolism [5]: Metabolite_Detected | Activity (Plasmodium berghei [6]): Active | IC50 (Plasmodium falciparum [7]): 42 nM | IC50 (Falcipain 2): 29 nM | half-life at 1 ug/ml [8]: 0.283 h | Activity (HEK293): Non-Toxic | IC50 (Plasmodium falciparum [9]): 49 nM

COC1=CC(=O)N(C(=O)/C=C/[C@H](C)NC(=O)[C@H](CC(C)C)NC(=O)[C@H](CC2CCCCC2)NC(=O)C2CCN(C)CC2)[C@H]1Cc1c[nH]c2ccccc12.O=C(O)C(F)(F)F
IC50 [1]: 117 nM | Drug metabolism [2]: Metabolite_Detected | Activity (Plasmodium falciparum [3]): Active | Activity (Plasmodium berghei [10]): Active | half-life at 1 ug/ml [4]: 2.1 h | Drug metabolism [5]: Metabolite_Detected | IC50 (Plasmodium falciparum [7]): 26 nM | IC50 (Falcipain 2): 31 nM | half-life at 1 ug/ml [8]: 0.683 h | Activity (HEK293): Non-Toxic | IC50 (Plasmodium falciparum [9]): 28 nM

COC1=CC(=O)N(C(=O)/C=C/[C@H](CCc2ccccc2)NC(=O)[C@H](CC(C)C)NC(=O)[C@H](CC(C)C)NC(=O)[C@H](C(C)C)N(C)C)[C@H]1Cc1c[nH]c2ccccc12.O=C(O)C(F)(F)F
IC50 [1]: 112 nM | Survival (Plasmodium berghei [11]): >35 days | Activity (Plasmodium berghei [12]): Active | Activity (Plasmodium falciparum [3]): Active | Activity (Plasmodium berghei [13]): Active | half-life at 1 ug/ml [4]: 6.22 h | IC50 (Plasmodium falciparum [7]): 1 nM | IC50 (Falcipain 2): 33 nM | Drug metabolism [14]: Metabolite_Detected | Activity (Plasmodium berghei [15]): Active | Drug metabolism [16]: Metabolite_Detected | half-life at 1 ug/ml [8]: 4.55 h | microsomal CLint at 1 µM [17]: 787 µL/min/mg | Activity (Plasmodium berghei [18]): Active | Activity (HEK293): Non-Toxic | IC50 (Plasmodium falciparum [9]): 4 nM
